The subject of one experiment is dengue virus type 2. The experiment in a line: Antiviral activity against Dengue virus 2 infected in human BE(2)-C cells assessed as NS3 protein expression at 12.5 uM incubated for 48 hrs by Western blot analysis (reference value: 100%). The class given is functional. The method in brief:
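BE(2)C neuroblastoma cells in RPMI 1640 with 10% FBS were infected with DENV-2 PL046 at MOI 0.1 for 48 h, without or with compound at increasing concentrations. NS3 was immunoblotted with actin as loading control. The NS3:actin densitometry ratio was expressed as % of the DMSO control. Mean ± SD of 3 independent experiments.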

Experiment [1] relates to Zika virus. The experiment in a line: Antiviral activity against Zika virus infected in human BE(2)-C cells assessed as reduction in viral entry at 3.125 to 6.25 uM incubated for 90 mins by plaque-forming assay. Format: functional, organism-based. The method, boiled down:
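Virus entry: BE(2)C cells were incubated with DENV-2 or ZIKV for 90 min at 4 °C and washed cold. Cells were then treated with 3.125 or 6.25 μM compound at 37 °C for 1 h. Non-internalized virus was inactivated with 0.1 M glycine, pH 3, for 5 min. Cells were lysed by needle passage, and internalized virus was titrated by plaque assay. Mean ± SD, n = 3.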

Experiment [2] relates to Zika virus. The experiment in a line: Antiviral activity against Zika virus infected in human BE(2)-C cells assessed as NS3 protein expression at 6.25 uM treated during 0 to 3 hrs post infection by Western blot analysis (reference value: 100%). Format: functional. The method in brief:
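Time-of-addition design: BE(2)C cells were infected with DENV-2 or ZIKV at MOI 1. Compound at 3.125 or 6.25 μM was present either during adsorption (0–3 hpi) or afterward (3–24 hpi). Viral protein was immunoblotted against actin, with the ratio as % of the solvent control.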

1 compound from ChEMBL document CHEMBL4376891, “Benzenesulfonamide Derivatives as Calcium/Calmodulin-Dependent Protein Kinase Inhibitors and Antiviral Agents against Dengue and Zika Virus Infections” (J Med Chem, 2020) can be followed below.

Consider `COc1ccc(S(=O)(=O)N(CCCC(=O)C2CCCCCC2)c2ccccc2)cc1`, for which the Activity in the experiment on dengue virus type 2 is 5.1%; in the experiment on Zika virus [1] it was “Dose-dependent effect”; in the experiment on Zika virus [2], 20.1%.
